# Shown are actives, neighbours in structure and some others; about 1.7% of the full set was active somewhere.
# Neddylation inh – inhibitors of cullin neddylation, primary screen, biochemical, TR-FRET, uHTS, NAE and Ubc12; inhibition, % at 25 µM; AID 651699, 2012; 360,000 tested, 0.58% active; in the data active = inhibition above about 36%
# Arrestin-AP2 inh – inhibitors of beta-arrestin/AP2 binding, primary screen, biochemical, GPCR trafficking, flow cytometry | beta-arrestin 1 C-terminal peptide binding to AP2 beta2-adaptin appendage (human) | FITC-arrestin peptide / GST-AP2 beads; AP2 beta2 appendage carries R879A mutation | inhibition, % at 10 µM | 340,000 tested, 0.31% active | AID 504490, 2011;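 active = inhibition above a set limit, near 3 SD of compounds lacking own fluorescence, cut at about 54% in these data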;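 also: plate controls were DMSO wells for no effect and 5 µM unlabelled arrestin peptide for full effect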
#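 System: GST-AP2 R879A glutathione beads; medium: PBS, Tween 20 0.05%, BSA 0.1%; reagent: fluorescein-tagged arrestin peptide at 50 nM final; schedule: pre-incubation 12 min, peptide binding 1 h, room temperature; detection: flow cytometry, FL1 (488/535 nm); read-out: inhibition as reduced fluorescein signal on beads, percent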
# Efflux pump inh – inhibitors of Candida efflux pumps in yeast, primary screen, S. cerevisiae, Nile Red, multiplex; S. cerevisiae Candida pump triplex; inhibition, % at 10 µM; 330,000 tested, 0.44% active;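 active = plate passing quality check with inhibition over a set limit, or well fluorescence over plate mean plus 4 SD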;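 also: Nile Red retained in pooled yeast measured as flow cytometry median fluorescence; 0% = buffer negative control and 100% = Enniatin B positive control; higher means more Nile Red kept so more efflux inhibition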
# DSG3 Ab inh – inhibitors of pemphigus antibody binding to DSG3, primary screen, biochemical, bead-based, flow cytometry, scFv-GFP; binding (percent of control), % at 10 µM; DSG3-coupled beads, scFv-anti-DSG3-GFP binding; hits give low values; 310,000 tested, 0.48% active; Desmoglein-3 (Homo sapiens), P32926;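 active = binding more than 3 SD below its plate's average and above zero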;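 also: hits lower antibody fragment binding to DSG3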
# Neddyl inh conf – blockade of NEDD8 conjugation to cullin – biochemical, TR-FRET, single concentration, confirmation | shares compounds with Neddylation inh | TR-FRET cullin neddylation biochemical assay | calls only at 25 µM | 1,800 tested, 13% active; in the data active = inhibition above about 40%;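 also: neddylation substrate is the cullin 1 ring ligase complex with SKP2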
# * = called active by the depositor; i = inactive; nt = no result given; + = active, no number.
SMILES,Neddylation inh,Arrestin-AP2 inh,Efflux pump inh,DSG3 Ab inh,Neddyl inh conf
CCOc1ccc2[nH]c(=O)c(CN(CCCN3CCOCC3)Cc3nnnn3Cc3ccc(OC)cc3)cc2c1,39*,-6,0,107,i
CCCNC(=O)C1CCC(CNS(=O)(=O)c2cccc3nsnc23)CC1 (centres undefined),-10,38,0,94,nt
Cn1nc(C(=O)Nc2ccc(-n3cnnn3)cc2)c2ccccc2c1=O,-9,-10,0,94,nt
COc1ccccc1-c1ccc2nnc(SC)n2n1,43*,-10,0,99,i
COc1ccc2cc(/C(C)=N/NC(=O)C3CC3)ccc2c1,43*,-12,0,97,i
NS(=O)(=O)c1ccc(NC(=S)N2CCN(c3ccc(Cl)c(Cl)c3)CC2)cc1,0,-1,1,53*,nt
Cc1cccc(OCc2nnc(SCC(=O)Nc3ccc(C)c(C)c3)o2)c1,10,6,0,66*,nt
O=C(CSc1nc(O)c(-c2ccccc2)c(=O)[nH]1)N1CCOCC1,12,-46,0,93,nt
COc1ccc(/C=C2/SC(c3ccc(C)cc3)=NC2=O)cc1OC,31,-55,0,167,nt
CCOC(=O)C1=C(COC(=O)c2ccc(OC(C)C)cc2)NC(=O)NC1C (centres undefined),5,38,0,100,nt
COc1cc(O)cc(/C=C/c2ccccc2)c1,41*,2,nt,98,+
COc1cccc(N=c2oc3ccc(OC)cc3cc2-c2nc3ccccc3[nH]2)c1,23,3,0,102,nt
Cc1ccccc1NC(=O)c1c2c(nc3ccccc13)CCC2,-5,12,0,98,nt
COC(=O)C1CCN(Cc2cn(-c3ccccc3)nc2-c2ccc3c(c2)OCO3)CC1,40*,4,0,113,i
CCC(C)(O)c1[nH]c2ccc(C#N)cc2c1C (centres undefined),-8,13,0,97,nt
Cn1cc(C(=O)N/N=C/C2=C(N3CCOCC3)C(=C\c3ccccc3)/CC2)ccc1=O,12,1,1,126,nt
CN(CC(=O)NCc1ccc(F)cc1)S(=O)(=O)c1ccc2c(c1)c(=O)n(C)c(=O)n2C,-1,-4,0,94,nt
O=C(CCn1cnc2ccccc21)N/N=C/c1ccccc1O,41*,2,0,95,i
Cc1ccc(NS(=O)(=O)c2ccc(C(=O)N3CCN(S(=O)(=O)c4ccccc4)CC3)cc2)cc1,6,-2,0,99,nt
CN(C)c1ccc2c(=O)c3ccccc3oc2n1,40*,nt,nt,nt,i
O=C(O)c1cccc(Nc2nc3ccccc3nc2NS(=O)(=O)c2ccccc2)c1,31,-11,0,97,nt
S=c1[nH]nc(-c2n[nH]c3c2CCC3)n1/N=C/C=C/c1ccco1,55*,24,0,102,nt
CCC1C(=O)n2nc(-c3ccccc3)cc2N=C1C (centres undefined),49*,5,0,98,i
COc1ccc(/C(O)=C2/C(=O)C(=O)N(CCN(C)C)C2c2ccccc2)cc1Cl (centres undefined),-33,4,0,101,nt
C=CCNC(=S)/N=c1/ccccn1CCC,51*,4,0,nt,i
SMILES,Neddylation inh,Arrestin-AP2 inh,Efflux pump inh,DSG3 Ab inh,Neddyl inh conf
COc1ccc(C2=NS(=O)(=O)N(C)C(C(=O)NC3CCCCC3)=C2)cc1,-15,4,0,-19*,nt
CC(=O)N1CCN(C(=O)c2cccc(S(=O)(=O)N3c4ccccc4CC3C)c2)CC1 (centres undefined),0,-6,0,nt,nt
CS(=O)(=O)N(CC(=O)N/N=C/c1cccc2c1OCCO2)c1ccccc1Br,45*,-4,0,115,+
COCCC1CCCCN1Cc1cn(-c2ccccc2)nc1-c1ccc2c(c1)OCO2 (centres undefined),38,7,0,95,nt
Cc1cccc(NC(=S)c2nc3ccccc3s2)c1,-17,1,0,106,nt
O=C1OC(C(Cl)(Cl)Cl)Nc2ccccc21 (centres undefined),38*,nt,nt,nt,i
Cc1cc(Br)ccc1NC(=O)C1CSC2(C)CCC(=O)N12 (centres undefined),10,-2,0,98,nt
